The results in this text go back to ChEMBL document CHEMBL3399938, “Chemopreventive flavonoids from Millettia pulchra Kurz var-laxior (Dunn) Z.Wei (Yulangsan) function as Michael reaction acceptors” (Bioorg Med Chem Lett, 2015).

The nature of data set [1]: Cytotoxicity against mouse Hepa-1c1c7 cells assessed as cell viability at 20 uM […]. The format is functional. The note with it: read-out: Activity. A digest of the protocol: (§1)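 Hepa 1c1c7 cells were seeded at 1 × 10^4 cells/mL in α-MEM with 10% FBS and 0.1% penicillin–streptomycin, then grown 24 h at 37 °C in 5% CO2. Medium was replaced with fresh medium containing sample for another 24 h. Cells were then stained with 0.2% crystal violet in 2% ethanol for 10 min, washed and dried. Bound dye was dissolved in 0.5% SDS in 50% ethanol and read at 595 nm.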

A short description of data set [2]: Retention time of the compound by UPLC analysis. It counts as physicochemical. The note with it: in the assay text read “preparative reverse-phase HPLC” for “UPLC”.
In data set [3] the target is NAD(P)H dehydrogenase [quinone] 1 (Mus musculus) (UniProt Q64669). The data set can be described thus: Induction of NQO1 activity in mouse Hepa-1c1c7 cells assessed as induction ratio at 20 uM after 48 hr by NADPH-dependent MTT assay relative to control. The format is cell-based. In short, it runs like this: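 Hepa 1c1c7 cells were seeded at 1 × 10^4 cells/mL in α-MEM with 10% FBS, grown 24 h (5% CO2, 37 °C), then exposed to sample for 24 h. Lysis used 0.8% digitonin in 2 mM EDTA (pH 7.8) for 10 min at 37 °C. A menadione/NADP/glucose-6-phosphate dehydrogenase mix with 0.72 mM MTT was added, then read at 590 nm after 3 min shaking. IR = NQO1 activity of sample-treated over DMSO-treated cells; mean ± SE of three independent experiments.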
Chain of NAD(P)H dehydrogenase [quinone] 1 (Mus musculus) (Q64669 whole entry): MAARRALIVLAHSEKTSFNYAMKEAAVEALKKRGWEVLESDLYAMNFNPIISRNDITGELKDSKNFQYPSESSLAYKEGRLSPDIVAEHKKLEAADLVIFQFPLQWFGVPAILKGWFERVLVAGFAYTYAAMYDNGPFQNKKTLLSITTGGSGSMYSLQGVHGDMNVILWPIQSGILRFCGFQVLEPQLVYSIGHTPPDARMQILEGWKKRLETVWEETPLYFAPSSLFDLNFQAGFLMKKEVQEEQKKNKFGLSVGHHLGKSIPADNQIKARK
(Tetrazolium dyes change colour on reduction, which living cells bring about.)

Data set [4] shares this target. The experiment in a line: Induction of NQO1 activity in mouse Hepa-1c1c7 cells assessed as induction ratio at 10 uM […] by NADPH-dependent MTT assay relative to control. The format is cell-based.
The nature of data set [5]: Cytotoxicity against mouse Hepa-1c1c7 cells assessed as cell viability at 10 uM […]. It counts as functional. The note with it: read-out: Activity. In short, it runs like this:
as §1

In the case of `O=C(/C=C/c1ccccc1)c1ccc2occc2c1O`, in data set [1], the viability at 20 µM worked out at 90%. The compound further yielded a Retention_time in data set [2] of 58 min. Besides, the Ratio in data set [3] worked out at 1.75.

On to `COc1cc2c(=O)cc(-c3ccccc3)oc2c2c1OC(C)(C)C=C2`, for which the viability at 20 µM in data set [1] is 106%. In addition, the Ratio in data set [3] was 1.4.

Take `CC1(C)C=Cc2c(ccc3c(=O)cc(-c4ccccc4)oc23)O1`: the viability at 20 µM in data set [1] is 99%. Moreover, the Ratio in data set [3] worked out at 1.6.

For the compound `O=c1cc(-c2ccccc2)oc2c1ccc1occc12` [LANCEOLATIN B], the viability at 20 µM in data set [1] amounted to 100%. In addition, the Ratio in data set [3] stood at 1.64.

In the case of `COc1cc2c(c3oc(-c4ccccc4)cc(=O)c13)C=CC(C)(C)O2` [CANDIDIN], in data set [1], the viability at 20 µM came to 79%. For the same compound, in data set [3], the Ratio came out at 2.02.

With `CC1(C)C=Cc2c(c(O)cc3c(=O)cc(-c4ccccc4)oc23)O1`, the viability at 20 µM in data set [1] came to 71%. The Ratio in data set [3] is 2.14.

For the compound `COc1c(C(=O)/C=C(\O)c2ccccc2)ccc2occc12` [PONGAMOL], the viability at 20 µM in data set [1] worked out at 78%. The Ratio in data set [3] is 1.69.

Regarding `COc1c(C(=O)/C=C(\O)c2ccccc2)ccc2c1C=CC(C)(C)O2`, in data set [1], the viability at 20 µM was determined as 77%. Besides, in data set [3], the Ratio worked out at 1.9.

As for `COc1c(C(=O)C[C@@H](OC)c2ccccc2)ccc2occc12`, the viability at 20 µM in data set [1] was 92%. Further, in data set [3], the Ratio was 2.07.

On to `CC1(C)C=Cc2c(ccc(C(=O)/C=C/c3ccccc3)c2O)O1` [LONCHOCARPIN], for which the viability at 20 µM in data set [1] was found to be 84%. In addition, in data set [3], the Ratio stood at 1.7.

For `O=c1cc(-c2ccc(Br)cc2)oc2ccccc12`, the Ratio in data set [4] is 2.17. The viability at 10 µM in data set [5] is 109%.

With `COc1cc2c(c(O)c1C(=O)/C=C/c1ccccc1)C=CC(C)(C)O2`, the viability at 20 µM in data set [1] was found to be 83%. Besides, in data set [2], the Retention_time worked out at 131 min. The Ratio in data set [3] was determined as 2.14.

Regarding `COc1c(C(=O)/C=C/c2ccccc2)ccc2occc12`, the viability at 20 µM in data set [1] worked out at 81%. Besides, the Ratio in data set [3] amounted to 2.01.

For `CC1(C)C=Cc2c(ccc3c2OC(c2ccccc2)CC3=O)O1` (centres undefined), the viability at 20 µM in data set [1] stood at 114%. Moreover, in data set [3], the Ratio was 1.54.

In the case of `COc1c(-c2ccccc2)oc2c(ccc3occc32)c1=O` [KARANJIN], the viability at 20 µM in data set [1] worked out at 100%. The Ratio in data set [3] stood at 1.57.

Turning to `O=c1c2c(oc3c1ccc1occc13)-c1ccccc1OC2`, the viability at 20 µM in data set [1] was 97%. In data set [3], the Ratio stood at 1.67.
